System: OVA-sensitised Brown Norway rat
Assay: OVA-sensitised and challenged Brown Norway rat allergy model
Type: in vivo
Settings: 1 mg/kg intratracheal, 24 h before and 24 h after OVA challenge
Method in brief: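 In OVA-sensitised Brown Norway rats, the test compound was given intratracheally 24 h before and 24 h after OVA challenge (5 sensitised-only, 9 dosed per point; or groups of eight). Alternatively, from 14 days post-sensitisation, rats received 1 mg/kg weekly for eight doses (10 per point), then aerosolised OVA 26 days later. BAL eosinophils and IL-13 were measured 48 h post-challenge. Results were given as mean±SEM; Mann-Whitney U test versus vehicle-dosed OVA controls.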

Q: `CCCC1O[C@@H]2C[C@H]3[C@@H]4CCC5=CC(=O)C=C[C@]5(C)[C@H]4[C@@H](O)C[C@]3(C)[C@]2(C(=O)CO)O1` (stereo partly shown) [budesonide] was tested. Which “efficacy of acute dosing (BAL eosinophils, IL-13)” value did it give?
A: Its value is “demonstrated efficacy”.

Source: PMC4769423 (BMJ Open Respiratory Research, 2016)
